The values below come from ChEMBL document CHEMBL2429791, “Preparation of asymmetric urea derivatives that target prostate-specific membrane antigen for SPECT imaging” (J Med Chem, 2013).

SMILES strings stand for the structures.

A word on the Ki: it is the equilibrium dissociation constant of an inhibitor or competing ligand from its target. Read a low Ki as a stronger hold on the target. As a reminder, the Kd is the concentration at which binding is half-saturated. A lower Kd goes with a tighter complex. As usually defined, the logD is lipophilicity at a set pH, counting ionised and neutral species. A higher logD goes with higher lipophilicity.

Data set [1] concerns the target T1, Glutamate carboxypeptidase 2 (Homo sapiens, UniProt Q04609). The data set is described as follows: Displacement of [125I]-DCIT from PSMA in human LNCaP cells after 1 hr by gamma counting. On the technique in general: Loss of bound radioactivity is the signal in a displacement assay; it reports binding, not function.
The subject of data set [2] is LNCaP. The data set is described as follows: Biodistribution in LNCAP cells in C.B.-17/Icr […] Jcl mouse xenografted with human LNCAP and PC3 cells after 30 to 60 mins. The conditions noted are these: in vivo. It is filed as ADME, organism-based. (In xenograft studies the graft and the host belong to different species.)
The next data set has as its system Intestine. The data set is described as follows: Biodistribution in intestine of C.B.-17/Icr […] Jcl mouse xenografted with human LNCAP and PC3 cells after 30 to 60 mins. Type of data set: ADME, organism-based. The conditions noted are these: in vivo.
The next data set has as its system Liver (Mus musculus). Briefly: Biodistribution in liver of C.B.-17/Icr […] Jcl mouse xenografted with human LNCAP and PC3 cells after 30 to 60 mins. The conditions noted are these: in vivo.
Data set [3] relates to LNCaP. Briefly: Biodistribution in LNCAP cells in C.B.-17/Icr +/+ Jcl mouse xenografted with human LNCAP and PC3 cells at 25.9 MBq, iv after 30 mins by SPECT/CT analysis in presence of 2-PMPA. It is filed as ADME, organism-based. The conditions noted are these: in vivo, 0.5 h. The essentials:
(§1)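 Anaesthetised (2.5% isoflurane) LNCaP/PC-3 tumour-bearing mice (20–25 g), kept on a heating pad, given ¹²³I tracer (25.9 MBq in 0.10 mL saline) iv by tail vein, with or without 50 mg/kg 2-PMPA. Pinhole SPECT acquired over 30–64 min (159 keV ±10% window, 32 projections × 60 s, 360°), then CT; images reconstructed by 3D OSEM.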

For another data set, the system named is PC-3. Briefly: Biodistribution in PC3 cells in C.B.-17/Icr +/+ Jcl mouse xenografted with human LNCAP and PC3 cells at 25.9 MBq, iv after 30 mins by SPECT/CT analysis in presence of 2-PMPA. Type of data set: ADME, organism-based. The conditions noted are these: in vivo, 0.5 h. The essentials:
as §1

Data set [4] deals with LNCaP. Briefly: Biodistribution in LNCAP cells in C.B.-17/Icr +/+ Jcl mouse xenografted with human LNCAP and PC3 cells at 25.9 MBq, iv after 30 mins by SPECT/CT analysis. It is filed as ADME, organism-based. The conditions noted are these: in vivo, 0.5 h. The essentials:
as §1

The target in data set [5] is T1, Glutamate carboxypeptidase 2. The data set is described as follows: Binding affinity to PSMA in human LNCaP cells after 1 hr by gamma counting. It is filed as cell-based. The essentials: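 LNCaP cells plated at 4 × 10⁵ cells/well and grown 48 h (37 °C/5% CO₂), then washed with RPMI 1640 containing 0.5% BSA. Saturation binding used ¹²⁵I-labelled ligand (specific activity 81.4 kBq/nmol), 1 h at 37 °C; nonspecific binding measured with 100 µM non-radioactive iodinated compound. Cells washed, lysed in 0.2 N NaOH, gamma-counted; Kd from Scatchard plots.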

Data set [6] is described as follows: Distribution coefficient, log D of the compound. Type of data set: physicochemical. The conditions noted are these: octanol/water.
The subject of data set [7] is Kidney. The data set is described as follows: Biodistribution in kidney of C.B.-17/Icr […] Jcl mouse xenografted with human LNCAP and PC3 cells after 2 mins to 3 hrs. The conditions noted are these: in vivo. It is filed as ADME, organism-based. The essentials:
(§2)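 ¹²⁵I-labelled tracer given iv by tail vein to mice (22–24 g) bearing LNCaP (left shoulder) and PC-3 (right shoulder) xenografts of about 5–10 mm, grown from 1–5 × 10⁶ cells in 1:1 Matrigel. n=4 per time point; decapitated at 2 min, 30 min, 1, 3, 6 h. Tissues weighed and counted; uptake as %ID/g, mean ± SD.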

Another data set concerns Liver. Briefly: Drug excretion in C.B.-17/Icr […] Jcl mouse liver xenografted with human LNCAP and PC3 cells. Type of data set: ADME, tissue-based. The conditions noted are these: in vivo.
For data set [8], the system named is LNCaP. Briefly: Biodistribution in LNCAP cells in C.B.-17/Icr +/+ Jcl mouse xenografted with human LNCAP and PC3 cells after 2 mins to 3 hrs. It is filed as ADME, organism-based. The conditions noted are these: in vivo. The essentials: as §2
Another data set deals with Blood. The data set is described as follows: Biodistribution in blood of C.B.-17/Icr […] Jcl mouse xenografted with human LNCAP and PC3 cells after 30 mins. It is filed as ADME, organism-based. The conditions noted are these: in vivo, 0.5 h.
Data set [9] relates to Kidney. Briefly: Drug excretion in C.B.-17/Icr […] Jcl mouse kidney xenografted with human LNCAP and PC3 cells. It is filed as ADME, tissue-based. The conditions noted are these: in vivo.

T1 sequence (Q04609 whole entry): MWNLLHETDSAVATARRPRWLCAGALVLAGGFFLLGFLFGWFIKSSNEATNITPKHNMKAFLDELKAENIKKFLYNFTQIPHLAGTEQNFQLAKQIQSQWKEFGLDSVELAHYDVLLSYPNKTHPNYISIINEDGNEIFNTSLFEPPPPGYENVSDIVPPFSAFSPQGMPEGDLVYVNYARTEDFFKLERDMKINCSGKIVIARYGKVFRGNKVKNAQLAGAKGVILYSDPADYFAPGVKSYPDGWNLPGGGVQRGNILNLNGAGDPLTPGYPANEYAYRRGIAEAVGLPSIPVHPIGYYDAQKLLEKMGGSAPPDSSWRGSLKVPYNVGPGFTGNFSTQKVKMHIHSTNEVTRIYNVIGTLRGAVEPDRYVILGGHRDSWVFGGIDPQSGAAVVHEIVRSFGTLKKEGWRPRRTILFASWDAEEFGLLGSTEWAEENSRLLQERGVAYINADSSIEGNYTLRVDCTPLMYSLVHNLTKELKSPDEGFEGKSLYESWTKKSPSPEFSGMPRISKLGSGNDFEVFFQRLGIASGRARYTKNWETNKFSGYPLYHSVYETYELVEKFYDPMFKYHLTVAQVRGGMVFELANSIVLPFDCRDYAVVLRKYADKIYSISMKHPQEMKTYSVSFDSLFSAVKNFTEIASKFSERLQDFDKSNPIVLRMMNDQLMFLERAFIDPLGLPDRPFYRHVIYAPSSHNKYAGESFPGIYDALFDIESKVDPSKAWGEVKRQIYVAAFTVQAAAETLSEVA

Consider `O=C(O)CC[C@H](NC(=O)N[C@@H](CS)C(=O)O)C(=O)O`, for which the affinity in data set [1] corresponds to a Ki of 376 nM.
Regarding `O=C(O)CC[C@H](NC(=O)N[C@@H](CSC1CC(=O)N(CCCCCNC(=O)CNC(=O)c2cccc([125I])c2)C1=O)C(=O)O)C(=O)O` (some centres undefined), the Drug uptake result in the data set with LNCaP [2], in the data set with Intestine and in the data set with Liver (Mus musculus) was “Active” each time.
Turning to `O=C(O)CC[C@H](NC(=O)N[C@@H](CSC1CC(=O)N(CCCC[C@H](NC(=O)CNC(=O)c2cccc([123I])c2)C(=O)O)C1=O)C(=O)O)C(=O)O` (some centres undefined), the values for the Drug uptake entry in the data set with LNCaP [3], in the data set on PC-3 and in the data set with LNCaP [4] were “Not Active”, “Not Active” and “Active”, respectively.
`O=C(O)CC[C@H](NC(=O)N[C@@H](CSC1CC(=O)N(CCCC[C@H](NC(=O)c2cccc(I)c2)C(=O)O)C1=O)C(=O)O)C(=O)O` (some centres undefined) displayed a Ki in data set [1] of 2.79 nM.
On the same count and under the same terms, with `CN1C(=O)CC(SC[C@H](NC(=O)N[C@@H](CCC(=O)O)C(=O)O)C(=O)O)C1=O` (some centres undefined) the figure was 62.1 nM; with `CNCC(=O)N[C@@H](CCCCN1C(=O)CC(SC[C@H](NC(=O)N[C@@H](CCC(=O)O)C(=O)O)C(=O)O)C1=O)C(=O)O` (some centres undefined), 94.8 nM.
`O=C(O)CC[C@H](NC(=O)N[C@@H](Cc1ccc(O)c([125I])c1)C(=O)O)C(=O)O` registered a Kd in [5] of 143 nM.
`O=C(O)CC[C@H](NC(=O)N[C@@H](CCCCNCc1ccc([125I])cc1)C(=O)O)C(=O)O`: the Kd in [5] was found to be 20.4 nM. Further, in [6], the logD is -2.91. Further, the Drug uptake entry with Kidney [7], with LNCaP [8] and with Blood was “Active” in each case. For the same compound, the Drug excretion entry in the data set on Liver was “Not Active”; in the data set on Kidney [9], “Active”.
In turn, `O=C(O)CC[C@H](NC(=O)N[C@@H](CSC1CC(=O)N(CCCC[C@H](NC(=O)CNC(=O)c2cccc(I)c2)C(=O)O)C1=O)C(=O)O)C(=O)O` (some centres undefined) gave an inhibition constant (Ki) in data set [1] of 4.97 nM.
The same measure, in the same setting: the figure for `O=C(O)CC[C@H](NC(=O)N[C@@H](CSC1CC(=O)N(CCCC[C@H](NC(=O)CNC(=O)c2ccccc2)C(=O)O)C1=O)C(=O)O)C(=O)O` (some centres undefined) is 8.06 nM; for `O=C(O)CC[C@H](NC(=O)N[C@@H](CSC1CC(=O)N(CCCCCNC(=O)CNC(=O)c2cccc(I)c2)C1=O)C(=O)O)C(=O)O` (some centres undefined) it is 7.91 nM.
In data set [1], `O=C(O)CC[C@H](NC(=O)N[C@@H](CSC1CC(=O)N(CCCC[C@H](NC(=O)CCNC(=O)c2cccc(I)c2)C(=O)O)C1=O)C(=O)O)C(=O)O` (some centres undefined) yielded a Ki of 6.26 nM.
On the same count and under the same terms, the figure for `O=C(O)CC[C@H](NC(=O)N[C@@H](CSC1CC(=O)N(CCCC[C@H](NC(=O)CCCNC(=O)c2cccc(I)c2)C(=O)O)C1=O)C(=O)O)C(=O)O` (some centres undefined) is 2.95 nM; for `O=C(O)CC[C@H](NC(=O)N[C@@H](CSC1CC(=O)N(CCCC[C@H](NC(=O)CCCCNC(=O)c2cccc(I)c2)C(=O)O)C1=O)C(=O)O)C(=O)O` (some centres undefined) it is 2.14 nM.
